These results are taken from ChEMBL document CHEMBL1149647, “Structure-based design of TACE selective inhibitors: manipulations in the S1'-S3' pocket” (Bioorg Med Chem, 2007).

For orientation: IC50 means the concentration at which inhibition is half-maximal. The term inhibition in vivo denotes the relative decrease from the control value, in per cent. Read a low inhibition in vivo as a response near the control.

Assay [1] deals with 72 kDa type IV collagenase (Homo sapiens, UniProt P08253). The assay can be described thus: Inhibition of human recombinant MMP2. The method, boiled down: (§1)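 Enzyme potency is expressed as IC50 in nM, reported as average ± SD.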
Chain of 72 kDa type IV collagenase (P08253 whole entry): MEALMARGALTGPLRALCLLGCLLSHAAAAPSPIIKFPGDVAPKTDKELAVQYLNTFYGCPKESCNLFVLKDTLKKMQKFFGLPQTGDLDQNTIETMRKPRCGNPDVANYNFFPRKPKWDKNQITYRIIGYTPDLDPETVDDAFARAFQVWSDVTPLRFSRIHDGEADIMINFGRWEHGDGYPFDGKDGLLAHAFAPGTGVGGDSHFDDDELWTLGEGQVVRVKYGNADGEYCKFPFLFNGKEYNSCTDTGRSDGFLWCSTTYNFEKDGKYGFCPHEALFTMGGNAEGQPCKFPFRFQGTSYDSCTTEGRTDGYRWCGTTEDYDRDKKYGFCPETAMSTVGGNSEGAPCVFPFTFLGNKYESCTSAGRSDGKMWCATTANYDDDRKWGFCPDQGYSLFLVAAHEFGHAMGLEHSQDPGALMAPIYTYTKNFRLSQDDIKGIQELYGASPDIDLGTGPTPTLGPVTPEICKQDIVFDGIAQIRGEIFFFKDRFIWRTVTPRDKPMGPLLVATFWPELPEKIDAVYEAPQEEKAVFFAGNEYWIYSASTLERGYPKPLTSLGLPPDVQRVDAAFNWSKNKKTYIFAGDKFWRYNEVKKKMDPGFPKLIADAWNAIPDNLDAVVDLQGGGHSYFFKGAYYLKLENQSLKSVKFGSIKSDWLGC
For assay [2], the target named is Collagenase 3 (Homo sapiens, UniProt P45452). The assay can be described thus: Inhibition of human recombinant MMP13. The essentials:
as §1

Assay [3] deals with T1, Disintegrin and metalloproteinase domain-containing protein 17 (Homo sapiens, UniProt P78536). The assay can be described thus: Inhibition of human TACE in human whole blood.
T1 sequence (P78536 whole entry, the tested form may be a part): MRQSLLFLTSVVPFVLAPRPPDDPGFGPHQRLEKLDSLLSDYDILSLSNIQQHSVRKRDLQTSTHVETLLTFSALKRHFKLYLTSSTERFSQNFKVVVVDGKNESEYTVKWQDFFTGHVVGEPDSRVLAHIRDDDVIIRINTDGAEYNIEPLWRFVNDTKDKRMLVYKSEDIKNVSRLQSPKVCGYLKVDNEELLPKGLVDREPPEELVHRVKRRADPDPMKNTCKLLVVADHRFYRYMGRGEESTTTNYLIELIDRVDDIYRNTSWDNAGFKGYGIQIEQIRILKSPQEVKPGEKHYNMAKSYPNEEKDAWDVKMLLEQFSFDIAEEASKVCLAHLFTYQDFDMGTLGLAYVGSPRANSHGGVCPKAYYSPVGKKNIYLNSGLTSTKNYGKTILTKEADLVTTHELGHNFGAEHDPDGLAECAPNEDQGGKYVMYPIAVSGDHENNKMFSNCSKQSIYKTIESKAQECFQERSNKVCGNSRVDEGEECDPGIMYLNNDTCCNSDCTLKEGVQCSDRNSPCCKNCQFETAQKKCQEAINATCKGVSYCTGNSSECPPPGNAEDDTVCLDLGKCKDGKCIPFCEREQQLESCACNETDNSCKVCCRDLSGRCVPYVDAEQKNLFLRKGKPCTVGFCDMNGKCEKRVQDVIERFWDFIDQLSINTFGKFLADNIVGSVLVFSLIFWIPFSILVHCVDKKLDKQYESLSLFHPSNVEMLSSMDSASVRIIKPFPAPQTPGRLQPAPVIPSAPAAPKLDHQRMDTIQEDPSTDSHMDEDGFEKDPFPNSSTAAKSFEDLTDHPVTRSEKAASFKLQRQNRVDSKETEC
The target in assay [4] is T1, Disintegrin and metalloproteinase domain-containing protein 17. The assay can be described thus: Inhibition of human TACE expressed in CHO cells by FRET assay. It is filed as cell-based.
Assay [5] is filed under the species Homo sapiens. The assay can be described thus: Selectivity for TACE over MMP13.
Assay [6] addresses Matrix metalloproteinase-14 (Homo sapiens, UniProt P50281). The assay can be described thus: Inhibition of human recombinant MMP14.
Assay [7] concerns Mus musculus. The assay can be described thus: Inhibition of LPS-induced TNFalpha production in BALB/CJ mouse at 25 mg/kg, po after 90 mins. It is filed as functional. The note with it: 1.5 h.
For assay [8], the species on record is Homo sapiens. The assay can be described thus: Selectivity for TACE over MMP2.

In the case of `CC#CCNc1ccc(S(=O)(=O)N2CCSC(C)(C)[C@@H]2C(=O)NO)cc1`, the half-inhibitory concentration (IC50) in assay [1] is 0.056 µM; in assay [2], 0.03 µM; in assay [3], 3.5 µM; in assay [4], 0.0023 µM.
With `CC#CCNc1ccc(S(=O)(=O)CC2(C(=O)NO)CCNCC2)cc1`, the IC50 in assay [4] was determined as 0.0645 µM.
As to `CC#CCNc1ccc(S(=O)(=O)CC2(C(=O)NO)CCN(C(=O)OC(C)(C)C)CC2)cc1`, the Selectivity ratio in assay [5] was over 400. The IC50 in assay [1] stood at 0.12 µM; in assay [3] it was 16 µM; in assay [6] it was 2.37 µM; in assay [4], 0.0016 µM.
In assay [3], `CC#CCOc1ccc(S(=O)(=O)N2CCSC(C)(C)[C@@H]2C(=O)NO)cc1` registered an IC50 of 0.3 µM.
On to `CC#CCNc1ccc(S(=O)(=O)CC2(C(=O)NO)CCN(C(=O)C(C)C)CC2)cc1`, for which the IC50 in assay [1] amounted to 0.513 µM; in assay [2], 3.2 µM; in assay [3], 3.6 µM; in assay [6], 4.89 µM; in assay [4], 0.0023 µM. In assay [7], this molecule had an inhibition in vivo at 25 mg/kg of 72%.
Consider `CC#CCNc1ccc(S(=O)(=O)CC2(C(=O)NO)CCN(Cc3ccncc3)CC2)cc1`, for which the IC50 in assay [1] worked out at 1.53 µM; in assay [2] it was 6.88 µM; in assay [3], 7.2 µM; in assay [6] it was 4.32 µM; in assay [4], 0.0064 µM.
For `CC#CCOc1ccc(S(=O)(=O)CC2(C(=O)NO)CCN(C(=O)OC(C)(C)C)CC2)cc1`, the figures for the IC50 in assay [2], in assay [3] and in assay [4] were 0.135 µM, 14 µM and 0.002 µM, respectively.
In the case of `CC#CC(C)Oc1ccc(S(=O)(=O)CC2(C(=O)NO)CCN(S(=O)(=O)C(C)C)CC2)cc1` (stereo not given), the values for the Selectivity ratio in assay [5] and in assay [8] were 720 and 1000, respectively. The IC50 in assay [1] was 4.18 µM; in assay [2], 2.91 µM; in assay [3], 31 µM; in assay [4], 0.004 µM.
On to `CC#CCNc1ccc(S(=O)(=O)CC2(C(=O)NO)CCN(C(=O)C(C)CC)CC2)cc1` (stereo not given), for which the IC50 worked out at 1.31 µM in assay [1]; 2.48 µM in assay [2]; 4.9 µM in assay [3]; 7.05 µM in assay [6]; 0.0035 µM in assay [4].
For `CC#CCNc1ccc(S(=O)(=O)CC2(C(=O)NO)CCN(C(=O)N(CC)CC)CC2)cc1`, the Selectivity ratio in assay [5] is over 750. Moreover, the IC50 in assay [1] was 0.216 µM; in assay [2] it was 0.772 µM; in assay [3], 6.4 µM; in assay [6], 3.62 µM; in assay [4], under 0.001 µM.
As to `CC(C)(C)OC(=O)N1CCC(CS(=O)(=O)c2ccc(NCC#CCO)cc2)(C(=O)NO)CC1`, the IC50 in assay [1] is 0.334 µM; in assay [2], 1.04 µM; in assay [3] it was 25 µM; in assay [4], 0.01 µM.
On to `CC#CCOc1ccc(S(=O)(=O)CC2(C(=O)NO)CCN(S(=O)(=O)C(C)C)CC2)cc1`, for which the figures for the Selectivity ratio in assay [5] and in assay [8] were 52 and 93, respectively. Further, the IC50 in assay [1] was 0.28 µM; in assay [2], 0.157 µM; in assay [3], 1.5 µM; in assay [6], 3.64 µM; in assay [4] it was 0.003 µM.
With `CC#CCN(C)c1ccc(S(=O)(=O)CC2(C(=O)NO)CCN(C(=O)OC(C)(C)C)CC2)cc1`, the IC50 was 1.6 µM in assay [2], over 50 µM in assay [3] and 0.0033 µM in assay [4].
Turning to `CC#CC(C)(C)Oc1ccc(S(=O)(=O)CC2(C(=O)NO)CCN(S(=O)(=O)C(C)C)CC2)cc1`, the IC50 in assay [1] was over 1.67 µM; in assay [2], 12 µM; in assay [3], over 50 µM; in assay [4], 0.027 µM.
For `CC#CCNc1ccc(S(=O)(=O)CC2(C(=O)NO)CCN(S(=O)(=O)C(C)C)CC2)cc1` the same measures were 0.097 µM, 2.08 µM, 5 µM and 0.002 µM.
As to `CC#CCNc1ccc(S(=O)(=O)CC2(C(=O)NO)CCN(C(=O)c3ccccc3C)CC2)cc1`, the Selectivity ratio in assay [5] was determined as 499. In addition, the IC50 was determined as 0.046 µM in assay [1]; 0.584 µM in assay [2]; 4.8 µM in assay [3]; 1 µM in assay [6]; 0.0025 µM in assay [4].
